Test results: ChEMBL document CHEMBL3112446, “Discovery and optimization of a new class of pyruvate kinase inhibitors as potential therapeutics for the treatment of methicillin-resistant Staphylococcus aureus infections” (Bioorg Med Chem, 2014); call rule not given here
≈ marks a conversion by molar mass, not a printed value.

How the values were obtained:
[1] = system: Staphylococcus aureus; assay: Antibacterial activity against Staphylococcus aureus ATCC 29213 by two fold serial dilution method; type: functional
[2] = Inhibition of methicillin-resistant Staphylococcus aureus pyruvate kinase
Outline: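 His-tagged MRSA PK. Compounds diluted in 100% DMSO. IC50 calculated from a triplicate 15-point titration.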

[3] = molecular target: Pyruvate kinase PKLR (Homo sapiens) (UniProt P30613); assay: Inhibition human pyruvate kinase L at 10 uM
Chain of Pyruvate kinase PKLR (Homo sapiens) (P30613 whole entry, looked up, canonical isoform): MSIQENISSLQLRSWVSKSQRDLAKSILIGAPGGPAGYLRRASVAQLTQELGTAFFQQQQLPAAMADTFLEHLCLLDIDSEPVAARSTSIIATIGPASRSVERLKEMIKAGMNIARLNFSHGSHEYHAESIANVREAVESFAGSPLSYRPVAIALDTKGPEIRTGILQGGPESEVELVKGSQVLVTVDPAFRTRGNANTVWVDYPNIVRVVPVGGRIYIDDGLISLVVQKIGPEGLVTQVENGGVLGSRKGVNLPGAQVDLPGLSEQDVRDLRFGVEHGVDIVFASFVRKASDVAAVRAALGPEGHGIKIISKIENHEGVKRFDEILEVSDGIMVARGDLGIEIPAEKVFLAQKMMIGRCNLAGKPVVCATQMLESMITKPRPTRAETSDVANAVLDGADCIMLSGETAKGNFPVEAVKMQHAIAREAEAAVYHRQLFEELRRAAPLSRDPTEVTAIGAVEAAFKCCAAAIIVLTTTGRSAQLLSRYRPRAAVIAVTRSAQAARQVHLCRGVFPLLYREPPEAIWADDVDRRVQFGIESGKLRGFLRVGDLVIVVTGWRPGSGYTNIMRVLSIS
Outline: (§1)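 His-tagged recombinant human PK isoforms were used. Compounds were diluted in 100% DMSO and tested at 10 µM, the highest concentration tested. Values are percent inhibition of enzymatic activity.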

[4] = molecular target: Pyruvate kinase PKLR (Homo sapiens) (UniProt P30613); assay: Inhibition human pyruvate kinase R at 10 uM; outline: as §1
[5] = molecular target: Pyruvate kinase PKM (Homo sapiens) (UniProt P14618); assay: Inhibition human pyruvate kinase M2 at 10 uM; outline: as §1
Chain of Pyruvate kinase PKM (Homo sapiens) (P14618 2-531 limits assumed): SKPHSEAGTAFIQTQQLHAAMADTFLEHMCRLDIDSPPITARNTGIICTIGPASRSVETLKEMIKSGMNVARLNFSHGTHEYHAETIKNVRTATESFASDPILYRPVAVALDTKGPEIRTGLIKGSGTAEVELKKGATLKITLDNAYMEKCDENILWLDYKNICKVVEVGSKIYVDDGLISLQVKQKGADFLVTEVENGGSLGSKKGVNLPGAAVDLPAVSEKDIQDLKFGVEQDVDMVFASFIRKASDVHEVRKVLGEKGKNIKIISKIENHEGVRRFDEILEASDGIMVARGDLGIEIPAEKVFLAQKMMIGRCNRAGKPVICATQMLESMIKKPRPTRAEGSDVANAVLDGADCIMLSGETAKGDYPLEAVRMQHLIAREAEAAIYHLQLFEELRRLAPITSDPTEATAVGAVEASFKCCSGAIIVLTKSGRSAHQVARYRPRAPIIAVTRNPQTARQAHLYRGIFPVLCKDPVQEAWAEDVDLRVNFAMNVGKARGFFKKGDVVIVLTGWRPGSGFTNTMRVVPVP

[6] = molecular target: Pyruvate kinase PKM (Homo sapiens) (UniProt P14618); assay: Inhibition human pyruvate kinase M1 at 10 uM; outline: as §1
[7] = system: Staphylococcus aureus; assay: Inhibition of methicillin-resistant Staphylococcus aureus pyruvate kinase at 10 uM
Outline: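 His-tagged MRSA PK. Compounds diluted in 100% DMSO. Percent inhibition reported at the highest concentration tested, 10 µM.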

[8] = system: HEK293; assay: Cytotoxicity against HEK293 cells assessed as cell viability at 100 ug/ml; type: cell-based; conditions: human
[9] = system: HEK293; assay: Cytotoxicity against HEK293 cells assessed as cell viability at 10 ug/ml; type: cell-based; conditions: human
[10] = system: HEK293; assay: Cytotoxicity against HEK293 cells assessed as cell viability at 1 ug/ml; type: cell-based; conditions: human
[11] = system: Staphylococcus aureus; assay: Antibacterial activity against methicillin-resistant Staphylococcus aureus MW2 by two fold serial dilution method; type: functional
[12] = system: Staphylococcus aureus; assay: Inhibition of methicillin-resistant Staphylococcus aureus pyruvate kinase at 1 uM

SMILES | MIC>98 [1] [µg/mL] | IC50 ([2]; read-out: IC50) [nM] | inhibition [3] [%] | inhibition [4] [%] | inhibition [5] [%] | inhibition [6] [%] | inhibition [7] [%] | other results
Brc1ccc2cc(C#Cc3cc4ccccc4[nH]3)[nH]c2c1 | >64 | 7.1 | – | – | – | – | – | –
Brc1ccc2cc(-c3cc4ccccc4o3)[nH]c2c1 | >64 | 108 | -6 | -5.5 | 0.4 | 5.3 | 95.9 | –
OCCn1c(-c2cc3ccc(Br)cc3[nH]2)cc2cc(Br)ccc21 | 2 (≈ 4.61 µM) | 1.3 | 6.8 | 25.2 | 12.1 | 14.6 | 101 | –
Brc1ccc2cc(-c3cc4ccccc4[nH]3)[nH]c2c1 | 2 (≈ 6.43 µM) | 21.4 | – | – | – | – | – | –
Brc1cc2cc(-c3cc4ccccc4[nH]3)[nH]c2cc1Br | – | – | – | – | – | – | 39 | –
O=C(O)Cn1c(-c2cc3ccc(Br)cc3[nH]2)cc2cc(Br)ccc21 | >64 | 11.1 | – | – | – | – | – | –
COCn1c(-c2cc3ccc(Br)cc3[nH]2)cc2cc(Br)ccc21 | >64 | 1.9 | – | – | – | – | – | Cell viability [8]: 73%; Cell viability [9]: 102%; Cell viability [10]: 123%
Brc1ccc2[nH]c(-c3cc4cc(Br)ccc4[nH]3)cc2c1 | – | 3 | 9.8 | 24.4 | 0.5 | 12.3 | 71 | –
O=C(Cn1c(-c2cc3ccc(Br)cc3[nH]2)cc2cc(Br)ccc21)N1CCOCC1 | >64 | 6 | – | – | – | – | – | –
Brc1ccc2cc(-c3cc4cc(-c5ccccc5)ccc4[nH]3)[nH]c2c1 | >64 | 2.2 | – | – | – | – | – | –
Brc1ccc2cc(C#Cc3cc4ccc(Br)cc4[nH]3)[nH]c2c1 | >64 | 2.4 | – | – | – | – | – | –
COc1ccc2[nH]c(-c3cc4ccc(Br)cc4[nH]3)cc2c1 | >64 | 2.5 | – | – | – | – | – | Cell viability [8]: 72%; Cell viability [9]: 88%; Cell viability [10]: 107%
Cn1c(-c2cc3ccc(Br)cc3[nH]2)cc2cc(Br)ccc21 | >64 | 1 | 2.8 | 2.7 | 9.1 | 13.9 | 99 | –
Brc1ccc2cc(/C=C/c3cc4ccc(Br)cc4[nH]3)[nH]c2c1 | >64 | 3.9 | – | – | – | – | – | –
Brc1ccc2cc(-c3cc4cc(Br)c(Br)cc4[nH]3)[nH]c2c1 | 0.5 (≈ 1.07 µM) | 1.5 | 23.7 | 33.4 | 15.8 | 8.6 | 94.1 | Cell viability [8]: 63%; Cell viability [9]: 71%; Cell viability [10]: 102%
Brc1ccc2[nH]c(-c3cc4ccc(Br)cc4[nH]3)cc2c1 | – | 2.2 | 6.1 | 13.6 | 8.7 | 6.9 | 97.8 | MIC [11]: 0.5 µg/mL (≈ 1.28 µM)
Brc1ccc2[nH]c(-c3cc4cc(Br)c(Br)cc4[nH]3)cc2c1 | 1 (≈ 2.13 µM) | 1.6 | – | – | – | – | – | –
Brc1ccc2cc(-c3ccc(-c4cc5ccccc5[nH]4)cc3)[nH]c2c1 | >64 | 5.6 | – | – | – | – | – | –
Brc1ccc2[nH]c(-c3cc4ccccc4o3)cc2c1 | – | – | – | – | – | – | 45 | –
O=[N+]([O-])c1cc(-c2cc3ccccc3[nH]2)ccc1-c1cc2ccc(Br)cc2[nH]1 | 2 (≈ 4.63 µM) | 1.8 | -8.9 | 0 | 6.8 | 9.5 | 86.2 | –
Brc1ccc2cc(-c3ccc(-c4cc5ccc(Br)cc5[nH]4)s3)[nH]c2c1 | >64 | – | – | – | – | – | – | inhibition [12]: 28%

SMILES | MIC>98 [1] [µg/mL] | IC50 ([2]; read-out: IC50) [nM] | inhibition [3] [%] | inhibition [4] [%] | inhibition [5] [%] | inhibition [6] [%] | inhibition [7] [%] | other results
Brc1ccc2[nH]c(-c3nc4ccccc4s3)cc2c1 | >64 | 358 | – | – | – | – | – | –
COc1cc(-c2cc3ccccc3[nH]2)ccc1-c1cc2ccc(Br)cc2[nH]1 | >64 | 2.1 | 4.3 | 13.5 | 14.6 | 7.3 | 62.2 | –
Brc1ccc2cc(-c3ccc(-c4cc5ccc(Br)cc5[nH]4)cc3)[nH]c2c1 | >64 | – | – | – | – | – | – | inhibition [12]: 54%
Brc1ccc2[nH]c(C#Cc3cc4ccc(Br)cc4[nH]3)cc2c1 | 16 (≈ 38.6 µM) | 4.7 | 14 | 27.8 | 8.7 | 19.5 | 86.3 | –
Brc1ccc2[nH]c(-c3nc4ccc(Br)cc4s3)cc2c1 | >64 | 4.1 | – | – | – | – | – | –
Brc1ccc2cc(/C=C/c3cc4ccccc4[nH]3)[nH]c2c1 | >64 | 4.5 | 12.9 | 23.8 | -0.9 | 16.1 | 93.4 | Cell viability [8]: 115%; Cell viability [9]: 114%; Cell viability [10]: 107%
Cn1c(C#Cc2cc3ccc(Br)cc3n2C)cc2ccc(Br)cc21 | – | – | – | – | – | – | 27 | –
Brc1ccc2[nH]c(-c3cc4ccccc4s3)cc2c1 | >64 | – | – | – | – | – | – | inhibition [12]: 42%
Brc1ccc2[nH]c(CCc3cc4ccc(Br)cc4[nH]3)cc2c1 | >64 | 6.3 | – | – | – | – | – | –
Brc1ccc2[nH]c(-c3cc4ccccc4[nH]3)cc2c1 | – | – | – | – | – | – | 36 | –
CN1CCN(CCn2c(-c3cc4ccc(Br)cc4[nH]3)cc3cc(Br)ccc32)CC1 | 4 (≈ 7.75 µM) | 2 | 16.8 | 26.1 | 1.7 | 3.2 | 100 | –
Brc1ccc2cc(CCc3cc4ccc(Br)cc4[nH]3)[nH]c2c1 | >64 | 6.5 | 9.7 | 24.1 | 1.3 | 9.9 | 93.4 | Cell viability [8]: 85%; Cell viability [9]: 92%; Cell viability [10]: 104%
Brc1ccc2cc(-c3cc4ccccc4s3)[nH]c2c1 | >64 | 14 | – | – | – | – | – | –
Brc1ccc2c(c1)cc(-c1cc3ccc(Br)cc3[nH]1)n2CCN1CCOCC1 | >64 | 1.2 | 32.1 | 50.7 | 3.5 | 13.1 | 101 | –
Brc1ccc2cc(-c3nc4ccccc4s3)[nH]c2c1 | >64 | 152 | 7.8 | 21.6 | 3 | 12.4 | 89.8 | –
Brc1ccc2[nH]c(/C=C/c3cc4ccc(Br)cc4[nH]3)cc2c1 | >64 | 4.1 | – | – | – | – | – | –
Brc1ccc2cc(-c3cccc(-c4cc5ccccc5[nH]4)c3)[nH]c2c1 | – | – | – | – | – | – | 36 | –
Cn1c(-c2cc3cc(Br)ccc3[nH]2)cc2ccc(Br)cc21 | – | – | – | – | – | – | 25 | IC50 [2]: Not Active
Fc1ccc2[nH]c(-c3cc4ccc(Br)cc4[nH]3)cc2c1 | – | 2.8 | – | – | – | – | – | MIC [11]: 0.5 µg/mL (≈ 1.52 µM)
Cn1c(C#Cc2cc3ccc(Br)cc3[nH]2)cc2ccc(Br)cc21 | >64 | 13.7 | – | – | – | – | – | –
